Assay results of several laboratories.
Target: LIM domain kinase 1 (LIMK1, Homo sapiens, UniProt P53667)

Cn1cc(-c2cccc(N3CCc4c(sc5c4CC(C)(C)C5)C3=O)c2CO)cc(Nc2ccncn2)c1=O gave an inhibition of 9% (enzyme activity, inhibitor; 1 µM).
N#CC1(c2ccccn2)CCN(Cc2cc(C(=O)O)c(=O)n3ccccc23)CC1 has a remaining binding of 100% (cell-free assay, competition with immobilised ligand; 1 µM).
The inhibition of COc1cc(Nc2ncc(F)c(Nc3ccc4c(n3)NC(=O)C(C)(C)O4)n2)cc(OC)c1OC is reported as 85% (binding, competition with immobilised ligand; 10 µM).
O=c1[nH]c2ccccc2n1C1CCN(Cc2ccc(-c3[nH]c4cc5ncnc5cc4nc3-c3ccccc3)cc2)CC1 has a remaining signal of 110% (cell-free assay; 0.5 µM).
Cn1cncc1[C@](O)(COc1ccc(C#N)cc1-c1ccc(OC(F)(F)F)cc1)c1ccc(C#N)cc1 gave a remaining binding of 89% (cell-free assay, competition with immobilised ligand; 1 µM).
Nc1ncc(-c2nc(N3CCOCC3)nc(N3CCOCC3)n2)c(C(F)F)n1 has a remaining binding of 86% (binding, competition with immobilised ligand; 10 µM).
Cc1nn(C)cc1-c1nc2c(N3CCN(Cc4ccc(Cl)cc4)CC3)c(Cl)cnc2[nH]1 gave a remaining binding of 58% (binding, competition with immobilised ligand; 1 µM).
COc1ncccc1-c1cnn2ccc(N3CCN(C(=O)OC(C)C)CC3)nc12 gave a remaining binding of 100% (binding, competition with immobilised ligand; 1 µM).
For Cn1cc(-c2cc(F)cc(N3CCn4c(cc5c4CCCC5)C3=O)c2CO)cc(Nc2ccc(N3CCN(C4COC4)CC3)cn2)c1=O, the inhibition was 2% (enzyme activity, inhibitor; 0.1 µM).
CC(C)(C)c1cc(C=C(C#N)C#N)cc(Br)c1O gave a remaining activity of 98.5% (enzyme activity, inhibitor; 0.5 µM).
